Experiment [1] has as its target Amyloid-beta precursor protein (Homo sapiens) (UniProt P05067). Briefly: Inhibition of human amyloid-beta (1 to 42 residues) fibril at 1:1 protein to compound ratio after 2 hrs by ELISA. To be noted: concentration not given here.
Experiment [2] can be described thus: Antioxidant activity assessed as inhibition of peroxyl radical-induced oxidation at 10 uM by ORAC assay. Type of experiment: functional. On the set-up: scale not given: the % may be the effect or the level left.
Experiment [3] deals with T1, Cholinesterase (Homo sapiens, UniProt P06276). As to the kind of experiment: Inhibition of BuChE (unknown origin) by spectrophotometric analysis based Ellman's assay. A general note: DTNB colorimetry detects thiols as they appear.
T1 sequence (P06276 whole entry): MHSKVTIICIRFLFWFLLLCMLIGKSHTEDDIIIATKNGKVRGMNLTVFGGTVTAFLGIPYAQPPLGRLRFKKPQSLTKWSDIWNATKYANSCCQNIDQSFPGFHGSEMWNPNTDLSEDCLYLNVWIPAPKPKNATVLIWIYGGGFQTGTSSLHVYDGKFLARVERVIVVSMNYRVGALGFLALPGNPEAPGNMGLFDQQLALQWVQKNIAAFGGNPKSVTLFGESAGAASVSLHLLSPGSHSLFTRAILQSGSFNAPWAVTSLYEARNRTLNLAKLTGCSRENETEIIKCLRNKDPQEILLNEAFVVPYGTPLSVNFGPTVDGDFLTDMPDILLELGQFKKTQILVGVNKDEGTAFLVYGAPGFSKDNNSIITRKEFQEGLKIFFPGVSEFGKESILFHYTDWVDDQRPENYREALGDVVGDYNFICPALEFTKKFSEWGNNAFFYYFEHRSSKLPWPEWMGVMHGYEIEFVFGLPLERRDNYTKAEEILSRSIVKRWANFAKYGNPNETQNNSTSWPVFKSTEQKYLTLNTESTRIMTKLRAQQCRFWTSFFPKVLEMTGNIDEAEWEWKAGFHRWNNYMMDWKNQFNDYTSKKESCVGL
The nature of experiment [4]: Antioxidant activity assessed as ABTS free radical scavenging activity at 10 uM. Type of experiment: functional.
Experiment [5] in a line: Antioxidant activity assessed as DPPH radical scavenging activity at 10 uM. Format: functional. (The DPPH test is a chemical assay of radical scavenging.)
Experiment [6] deals with T1, Cholinesterase. As to the kind of experiment: Inhibition of BuChE (unknown origin) at 10 uM by spectrophotometric analysis based Ellman's assay. The method, boiled down:
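Ellman colorimetric assay of BuChE activity, with each compound tested at a single 10 μM concentration. […] Activity is reported as percent inhibition.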

Experiment [7] has as its target Amyloid-beta precursor protein (Homo sapiens) (UniProt P05067). Briefly: Inhibition of human amyloid-beta (1 to 42 residues) oligomer at 1:1 protein to compound ratio after 2 hrs by ELISA. To be noted: concentration not given here.

Amyloid-beta precursor protein (Homo sapiens), sequence (P05067 whole entry, the tested form may be a part): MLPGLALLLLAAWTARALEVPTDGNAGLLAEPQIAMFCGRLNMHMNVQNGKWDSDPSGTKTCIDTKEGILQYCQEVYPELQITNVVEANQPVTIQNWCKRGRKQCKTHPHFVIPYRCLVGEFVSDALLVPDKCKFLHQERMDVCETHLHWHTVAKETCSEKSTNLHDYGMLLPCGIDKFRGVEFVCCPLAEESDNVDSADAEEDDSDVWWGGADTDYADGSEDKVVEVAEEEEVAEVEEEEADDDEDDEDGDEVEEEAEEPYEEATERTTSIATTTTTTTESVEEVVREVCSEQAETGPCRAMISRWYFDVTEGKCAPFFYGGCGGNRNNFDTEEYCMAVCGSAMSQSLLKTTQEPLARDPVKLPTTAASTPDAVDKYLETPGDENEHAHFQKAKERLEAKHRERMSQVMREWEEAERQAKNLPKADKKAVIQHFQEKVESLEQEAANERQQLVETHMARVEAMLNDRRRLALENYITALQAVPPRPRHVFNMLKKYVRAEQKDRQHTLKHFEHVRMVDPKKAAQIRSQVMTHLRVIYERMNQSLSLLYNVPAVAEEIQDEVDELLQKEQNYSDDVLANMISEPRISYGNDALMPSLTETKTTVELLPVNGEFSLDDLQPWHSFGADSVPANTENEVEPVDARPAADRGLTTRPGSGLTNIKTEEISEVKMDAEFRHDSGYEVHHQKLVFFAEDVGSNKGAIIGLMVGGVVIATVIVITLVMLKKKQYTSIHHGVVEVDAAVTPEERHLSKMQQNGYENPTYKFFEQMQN

As for `COc1ccc2[nH]c3c(-c4ccc(F)cc4)nccc3c2c1`, the results for the inhibition in experiment [1] and in experiment [6] were 12% and 34%, respectively. Besides, the values for the Activity in experiment [2], in experiment [4] and in experiment [5] were 41%, 15% and -13%, respectively. Further, in experiment [3], the IC50 (commonly the concentration at which inhibition is half-maximal) was above 10 µM.

Turning to `c1ccc(-c2nccc3c2[nH]c2ccccc23)cc1`, the inhibition (usually the change of the read-out against control, counted positive when it falls) in experiment [1] was -4%; in experiment [7], 79%; in experiment [6] it was 46%. In addition, the Activity was 10% in experiment [2], 12% in experiment [4] and -7% in experiment [5]. The compound also returned an IC50 in experiment [3] above 10 µM.

Turning to `Fc1ccc(-c2nccc3c2[nH]c2ccccc23)cc1`, the inhibition in experiment [1] came to 37%; in experiment [7], 22%; in experiment [6] it was 79%. For the same compound, the figures for the Activity in experiment [2], in experiment [4] and in experiment [5] were 54%, 22% and -3%, respectively. Also, half-maximal inhibition in experiment [3] (IC50) required 4.27 µM.

As to `O=C(c1ccccc1)c1nccc2c1[nH]c1ccccc12`, the results for the inhibition in experiment [1] and in experiment [6] were 20% and 11%, respectively. Further, the Activity in experiment [2] was 6%; in experiment [4], 6%; in experiment [5], -3%. The IC50 in experiment [3] was above 10 µM.

As to `c1ccc2c(-c3nccc4c3[nH]c3ccccc34)cccc2c1`, the inhibition is 39% in experiment [1], 58% in experiment [7] and 95% in experiment [6]. Also, the Activity in experiment [2] was 0%; in experiment [4] it was 14%; in experiment [5] it was -6%. Besides, the IC50 in experiment [3] was 0.22 µM.

As for `O=C(c1ccc(C(F)(F)F)cc1)c1nccc2c1[nH]c1ccccc12`, the inhibition in experiment [1] turned out to be 11%; in experiment [6], 69%. Moreover, the Activity is -10% in experiment [2], 7% in experiment [4] and -1% in experiment [5]. In addition, inhibition in experiment [3] was half-maximal at 1.29 µM (IC50).

`Cc1ccc2[nH]c3c(-c4ccc(C(F)(F)F)cc4)nccc3c2c1`: the results for the inhibition in experiment [1] and in experiment [7] were 34% and 82%, respectively.

In the case of `COc1ccc2[nH]c3c(-c4ccc(C)cc4)nccc3c2c1`, the figures for the inhibition in experiment [1], in experiment [7] and in experiment [6] were 10%, 63% and 32%, respectively. Moreover, the Activity was 28% in experiment [2], 13% in experiment [4] and -12% in experiment [5]. Also, in experiment [3], the half-inhibitory concentration (IC50) was above 10 µM.

Consider `COc1ccc2[nH]c3c(-c4ccccc4)nccc3c2c1`, for which the results for the inhibition in experiment [1], in experiment [7] and in experiment [6] were 19%, 58% and 64%, respectively. In addition, the Activity in experiment [2] is 35%; in experiment [4] it was 16%; in experiment [5], -6%. The compound also gave an IC50 in experiment [3] of 4.48 µM.

On to `O=C1O[C@H]([C@@H](O)CO)C(O)=C1O`, for which the Activity in experiment [2] is 15%; in experiment [4] it was 28%; in experiment [5] it was 15%.

As to `Cc1ccccc1-c1nccc2c1[nH]c1ccccc12`, the inhibition in experiment [1] came to 17%; in experiment [7], 45%; in experiment [6] it was 7%. In addition, the Activity in experiment [2] worked out at 58%; in experiment [4] it was 15%; in experiment [5], 0%. The same compound registered an IC50 in experiment [3] above 10 µM.

As for `COc1ccc2[nH]c3c(C(=O)c4ccc(F)cc4)nccc3c2c1`, the values for the inhibition in experiment [1], in experiment [7] and in experiment [6] were 6%, 82% and 1%, respectively. Besides, the Activity in experiment [2] is 5%; in experiment [4] it was 5%; in experiment [5], -4%. In addition, the half-inhibitory concentration (IC50) in experiment [3] is above 10 µM.

As to `COc1ccc2[nH]c3c(C(=O)c4ccc(C(F)(F)F)cc4)nccc3c2c1`, the values for the inhibition in experiment [1], in experiment [7] and in experiment [6] were -5%, 84% and 46%, respectively. Also, the values for the Activity in experiment [2], in experiment [4] and in experiment [5] were 5%, 3% and 2%, respectively. Further, half-maximal inhibition in experiment [3] (IC50) was put at 1.42 µM.

In the case of `c1ccc2c(c1)[nH]c1c(C3CCCCC3)nccc12`, the inhibition in experiment [7] turned out to be 30%.

On to `Cc1ccc2[nH]c3c(-c4ccccc4)nccc3c2c1`, for which the inhibition is -7% in experiment [1], 6% in experiment [7] and 54% in experiment [6]. The Activity was 10% in experiment [2], 10% in experiment [4] and 2% in experiment [5]. In experiment [3], this compound gave an IC50 of 3.06 µM.

Take `Cc1c(C)c2c(c(C)c1O)CCC(C)(C(=O)O)O2` (stereo not given): the values for the Activity in experiment [2], in experiment [4] and in experiment [5] were 90%, 26% and 23%, respectively.
